Measurements of several laboratories.
Lines come from different studies, so protocols differ. pIC50, pKd: −log10 of the molar value.
Ephx2: Bifunctional epoxide hydrolase 2 (Ephx2, Rattus norvegicus, UniProt P80299)
Dihydrofolate reductase: Dihydrofolate reductase (Mycobacterium avium, UniProt O30463)

Structure (SMILES)	target	read-out	action	technique	quantity	value
CN1Cc2c(N)cccc2C(=O)N1C1CCC(=O)NC1=O (stereo not shown)	Cereblon/Ikaros (Homo sapiens, UniProt Q13422+Q96SW2)	protein level	degrader	luciferase	DC50	67.2 nM
O=C(Nc1ccc(-c2ccc3cccnc3c2)cc1)C1CCN(S(=O)(=O)c2ccccc2Cl)CC1	Ephx2	enzyme activity	inhibitor	fluorescence	pIC50	8.09
CCCOc1nc(N)nc(N)c1OCCCOc1ccccc1CCC(=O)O	Dihydrofolate reductase	enzyme activity	inhibitor		pIC50	< 5.30
O=C(C=Cc1ccccc1)Nc1cc(-c2ccnc(N3CCC(O)CC3)c2)ccn1	Estrogen receptor (ESR1, Homo sapiens, UniProt P03372)	binding		SPR	pKd	5.89
O=C(Nc1ccc(-c2ccnc3ccccc23)cc1)C1CCN(S(=O)(=O)c2ccccc2Cl)CC1	Ephx2	enzyme activity	inhibitor	fluorescence	pIC50	9.15
CC[C@H](NC(=O)[C@H](CS(=O)(=O)CC1CC1)N[C@@H](c1ccc(F)cc1)C(F)(F)F)C(=O)C(=O)NC1CC1	Dipeptidyl peptidase 1 (Ctsc, Mus musculus, UniProt P97821)	enzyme activity	inhibitor	fluorescence	pIC50	4.74
O=C1CC[C@H](N2Cc3cc(N4CCN(CC5CCN(c6ccc([C@@H]7c8ccc(O)cc8CC[C@@H]7c7ccccc7)cc6)CC5)CC4)ccc3C2=O)C(=O)N1	Glucocorticoid receptor (NR3C1, Homo sapiens, UniProt P04150)	ligand displacement		radioligand	pIC50	7.08
O=c1cc(-c2ccc(O)cc2)oc2c([C@@H]3OC[C@H](O)[C@H](O)[C@H]3O)c(O)c([C@@H]3O[C@H](CO)[C@@H](O)[C@H](O)[C@H]3O)c(O)c12	Calcium/calmodulin-dependent protein kinase type II subunit beta (CAMK2B, Homo sapiens, UniProt Q13554)	enzyme activity	inhibitor		pIC50	3.80
Cc1cc([C@@H](C)Nc2ccccc2C(=O)O)c2nc(N3CCC(F)(F)CC3)c(C#N)c(=O)n2c1	Phosphatidylinositol 3-kinase catalytic subunit type 3 (PIK3C3, Homo sapiens, UniProt Q8NEB9)	enzyme activity	inhibitor	ADP detection	pIC50	< 5.00
Nc1nc(N)c(OCCCOc2ccccc2CCC(=O)O)c(-c2ccc(C(F)(F)F)cc2)n1	Dihydrofolate reductase	enzyme activity	inhibitor		pIC50	7.17
